Laboratory results as given in ChEMBL document CHEMBL1140821, “Novel indole-3-sulfonamides as potent HIV non-nucleoside reverse transcriptase inhibitors (NNRTIs)” (Bioorg Med Chem Lett, 2008).
pIC50: −log10 of the molar value.

Assays:
[1] = tested on: Human immunodeficiency virus; assay: Antiviral activity against HIV 3B in MT4 cells assessed as inhibition of replication after 3 days in presence of 10% fetal bovine serum; type: functional; conditions: Human immunodeficiency virus 1, 3B, MT4, 72 h; read-out: CIC95
Outline: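 MT4 cells infected overnight with wild-type H9IIIB virus (moi 0.01) without compound, washed, then cultured 3 days across a compound concentration range in 10% FBS. Replication read as p24 in culture supernatants. CIC95 = lowest concentration inhibiting replication by ≥95%.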

[2] = Inhibition of HIV NL43 recombinant reverse transcriptase by scintillation proximity assay; design: species or system Human immunodeficiency virus
Outline: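 Purified recombinant wild-type RT (NL_43) polymerase activity measured as 3H-dNTP incorporation, using a 500 nt heteropolymeric RNA template with biotinylated DNA primer. Read by scintillation proximity assay.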

[3] = molecular target: Human immunodeficiency virus type 1 reverse transcriptase (Human immunodeficiency virus 1, UniProt Q72547, K103N); assay: Inhibition of HIV NL43 recombinant reverse transcriptase K103N mutant by scintillation proximity assay
[4] = molecular target: Human immunodeficiency virus type 1 reverse transcriptase (Human immunodeficiency virus 1, UniProt Q72547, Y181C); assay: Inhibition of HIV HXB2 recombinant reverse transcriptase Y181C mutant by scintillation proximity assay

SMILES | IC95 [1] | pIC50 [2] | pIC50 [3] | pIC50 [4]
NC(=O)c1[nH]c2ccc(C3CC3)cc2c1S(=O)(=O)N1CCCC1 | 160 nM | 6.03 | – | –
Cc1cnc(-c2[nH]c3ccc(Br)cc3c2S(=O)(=O)N2CCCC2)[nH]1 | < 7.8 nM | 8.51 | 7.38 | 7.60
O=S(=O)(c1c(-c2ncc(-c3ccccc3)[nH]2)[nH]c2ccc(Br)cc12)N1CCCC1 | 67 nM | 7.96 | 6.82 | < 5.04
NC(=O)c1[nH]c2ccc(-c3cccnc3)cc2c1S(=O)(=O)N1CCCC1 | 310 nM | 5.66 | – | –
NC(=O)c1[nH]c2ccc(Br)cc2c1S(=O)(=O)N1CCCC1 | < 7.8 nM | – | 5.00 | 6.92
Cc1cnc(-c2[nH]c3ccc(Cl)cc3c2S(=O)(=O)c2ccccc2)[nH]1 | 12 nM | 8.30 | – | –
O=S(=O)(c1c(-c2nc3ccccc3[nH]2)[nH]c2ccc(Br)cc12)N1CCCC1 | 78 nM | 8.16 | 6.55 | 7.42
NC(=O)c1[nH]c2ccc(Cl)cc2c1S(=O)(=O)N1CCCC1 | < 7.8 nM | 8.41 | 5.71 | 7.32
NC(=O)c1[nH]c2ccc(Br)cc2c1S(=O)(=O)NC1CCCCC1 | 125 nM | 7.85 | – | –
NC(=O)c1[nH]c2ccc(Br)cc2c1S(=O)(=O)N1CCC(F)(F)CC1 | 410 nM | 8.35 | – | –
O=S(=O)(c1c(-c2nc3ccc(F)cc3[nH]2)[nH]c2ccc(Br)cc12)N1CCCC1 | 280 nM | 7.82 | 6.66 | 5.28
O=C(NCc1nccs1)c1[nH]c2ccc(Br)cc2c1S(=O)(=O)N1CCCC1 | < 7.8 nM | 8.55 | 6.55 | 6.70
O=C(NCc1ccnc2ccccc12)c1[nH]c2ccc(Br)cc2c1S(=O)(=O)N1CCCC1 | 82 nM | 8.51 | 7.60 | 7.20
O=C(NCc1ccn[nH]1)c1[nH]c2ccc(Br)cc2c1S(=O)(=O)N1CCCC1 | < 7.8 nM | 8.60 | 6.59 | 6.08
O=C(NCc1c(F)cccc1Cl)c1[nH]c2ccc(Br)cc2c1S(=O)(=O)N1CCCC1 | 25 nM | 8.42 | 7.70 | 7.80
COc1ccc2nc(-c3[nH]c4ccc(Br)cc4c3S(=O)(=O)N3CCCC3)[nH]c2c1 | 400 nM | 7.35 | 6.82 | 5.29
NC(=O)c1[nH]c2ccc(Br)cc2c1S(=O)(=O)NC1CCC1 | 125 nM | 9.30 | – | –

SMILES | IC95 [1] | pIC50 [2] | pIC50 [3] | pIC50 [4]
O=S(=O)(c1c(-c2nc3cccc(O)c3[nH]2)[nH]c2ccc(Br)cc12)N1CCCC1 | 82 nM | 8.00 | 7.32 | 6.09
NC(=O)c1[nH]c2ccc(Cc3ccc(Cl)cn3)cc2c1S(=O)(=O)N1CCCC1 | – | 7.23 | 5.09 | < 5.00
NC(=O)c1[nH]c2ccc(C#CC3CC3)cc2c1S(=O)(=O)N1CCCC1 | 630 nM | 6.37 | – | –
O=C(NCc1cncs1)c1[nH]c2ccc(Br)cc2c1S(=O)(=O)N1CCCC1 | 16 nM | 8.21 | 7.03 | 8.22
NC(=O)c1[nH]c2ccc(Br)cc2c1S(=O)(=O)NC1CCC(F)(F)C1 (centres undefined) | 140 nM | 9.70 | – | –
O=S(=O)(c1c(-c2nc3cccnc3[nH]2)[nH]c2ccc(Br)cc12)N1CCCC1 | 82 nM | 7.40 | 6.43 | 5.30
NC(=O)c1[nH]c2ccc(Br)cc2c1S(=O)(=O)N1CCCCC1 | 16 nM | 8.24 | – | –
O=C(NCCO)c1[nH]c2ccc(Br)cc2c1S(=O)(=O)N1CCCC1 | 625 nM | 7.82 | 5.55 | 8.16
CCCNS(=O)(=O)c1c(C(N)=O)[nH]c2ccc(Br)cc12 | 160 nM | 7.72 | – | –
O=C(NCc1ccncc1)c1[nH]c2ccc(Br)cc2c1S(=O)(=O)N1CCCC1 | < 7.8 nM | 7.85 | 6.77 | 8.20
CCC(O)c1cnc(-c2[nH]c3ccc(Br)cc3c2S(=O)(=O)N2CCCC2)[nH]1 (centres undefined) | 50 nM | 8.06 | 7.21 | 5.59
CCC(OC)c1cnc(-c2[nH]c3ccc(Br)cc3c2S(=O)(=O)N2CCCC2)[nH]1 (centres undefined) | 100 nM | 7.80 | 6.96 | 6.62
O=C(NCc1ccccc1O)c1[nH]c2ccc(Br)cc2c1S(=O)(=O)N1CCCC1 | 23 nM | 8.62 | 7.51 | 8.03
NC(=O)c1[nH]c2ccc(-c3ccccc3)cc2c1S(=O)(=O)N1CCCC1 | 1300 nM | 6.26 | – | –
NC(=O)c1[nH]c2ccc(Cl)cc2c1S(=O)(=O)c1ccccc1 [L-737126] | – | 8.52 | 6.94 | 7.15
N#Cc1ccc2[nH]c(C(N)=O)c(S(=O)(=O)N3CCCC3)c2c1 | 16 nM | 8.04 | 5.64 | < 5.00
NC(=O)c1[nH]c2ccc(Br)cc2c1S(=O)(=O)NC1CCCC1 | 125 nM | 7.74 | – | –
